The text below walks through data of ChEMBL document CHEMBL2424622, “Development of amino-pyrimidine inhibitors of c-Jun N-terminal kinase (JNK): kinase profiling guided optimization of a 1,2,3-benzotriazole lead” (Bioorg Med Chem Lett, 2013).

For assay [1], the target named is T1, Dual specificity mitogen-activated protein kinase kinase 4 (Homo sapiens) (UniProt P45985).
T1 sequence (whole entry): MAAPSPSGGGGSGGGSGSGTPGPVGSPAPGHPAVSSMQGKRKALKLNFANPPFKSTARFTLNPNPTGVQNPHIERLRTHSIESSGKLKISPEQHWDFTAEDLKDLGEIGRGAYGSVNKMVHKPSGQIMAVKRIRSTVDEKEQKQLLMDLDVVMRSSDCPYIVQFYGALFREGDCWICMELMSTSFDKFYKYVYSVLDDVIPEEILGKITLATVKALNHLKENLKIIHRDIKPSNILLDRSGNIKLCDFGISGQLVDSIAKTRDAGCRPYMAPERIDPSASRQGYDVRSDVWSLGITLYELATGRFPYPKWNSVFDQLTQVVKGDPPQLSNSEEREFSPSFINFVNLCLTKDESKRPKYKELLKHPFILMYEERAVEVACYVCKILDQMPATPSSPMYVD
Description: Competitive binding affinity to MEK4 (unknown origin) at 10 uM in presence of ATP relative to control.

Assay [2] has as its target Serine/threonine-protein kinase MARK1 (Homo sapiens) (UniProt Q9P0L2). Description: Competitive binding affinity to MARK1 (unknown origin) at 10 uM in presence of ATP relative to control. The method, boiled down:
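In vitro ATP-site competition binding assay, part of profiling against a diverse panel of 128 kinases. Each compound was tested at a single concentration of 10 µM. Kinome selectivity was summarized as S15 selectivity scores.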

Assay [3] addresses T2, Non-receptor tyrosine-protein kinase TNK1 (Homo sapiens) (UniProt Q13470).
T2 sequence (whole entry): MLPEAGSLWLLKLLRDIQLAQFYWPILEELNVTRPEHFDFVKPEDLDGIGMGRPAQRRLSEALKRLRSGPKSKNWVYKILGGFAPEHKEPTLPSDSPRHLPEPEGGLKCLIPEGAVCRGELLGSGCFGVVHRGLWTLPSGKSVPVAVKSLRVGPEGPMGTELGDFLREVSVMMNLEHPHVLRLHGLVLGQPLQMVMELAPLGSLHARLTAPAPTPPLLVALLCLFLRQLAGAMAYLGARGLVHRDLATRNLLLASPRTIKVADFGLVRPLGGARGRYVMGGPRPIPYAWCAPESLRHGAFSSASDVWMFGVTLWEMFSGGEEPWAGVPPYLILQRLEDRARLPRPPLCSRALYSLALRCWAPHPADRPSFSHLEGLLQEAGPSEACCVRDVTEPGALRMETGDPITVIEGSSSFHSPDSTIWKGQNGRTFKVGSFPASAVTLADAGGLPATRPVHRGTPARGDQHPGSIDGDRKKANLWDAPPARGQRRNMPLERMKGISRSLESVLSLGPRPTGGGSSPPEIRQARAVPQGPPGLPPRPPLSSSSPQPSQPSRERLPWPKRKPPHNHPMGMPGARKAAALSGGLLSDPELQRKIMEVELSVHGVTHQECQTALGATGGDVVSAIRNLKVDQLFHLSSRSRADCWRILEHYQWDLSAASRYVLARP
Description: Competitive binding affinity to TNK1 (unknown origin) at 10 uM in presence of ATP relative to control.

The target of assay [4] is T3, Interleukin-1 receptor-associated kinase 3 (Homo sapiens) (UniProt Q9Y616).
T3 sequence (whole entry): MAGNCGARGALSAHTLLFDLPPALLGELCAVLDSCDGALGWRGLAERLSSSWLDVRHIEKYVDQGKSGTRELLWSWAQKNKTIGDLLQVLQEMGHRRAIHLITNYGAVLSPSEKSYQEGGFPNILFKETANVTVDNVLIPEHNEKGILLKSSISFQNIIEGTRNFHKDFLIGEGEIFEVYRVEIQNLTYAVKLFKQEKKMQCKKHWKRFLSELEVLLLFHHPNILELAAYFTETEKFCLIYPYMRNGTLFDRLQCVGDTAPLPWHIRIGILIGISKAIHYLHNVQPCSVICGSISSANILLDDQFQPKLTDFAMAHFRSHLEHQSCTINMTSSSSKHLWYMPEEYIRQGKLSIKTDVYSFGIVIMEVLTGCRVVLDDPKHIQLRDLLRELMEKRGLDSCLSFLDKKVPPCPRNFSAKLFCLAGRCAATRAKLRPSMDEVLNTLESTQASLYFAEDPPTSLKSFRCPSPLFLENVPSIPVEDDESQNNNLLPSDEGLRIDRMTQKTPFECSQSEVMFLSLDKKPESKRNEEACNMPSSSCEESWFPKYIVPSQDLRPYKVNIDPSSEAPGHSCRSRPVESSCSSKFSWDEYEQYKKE
Description: Competitive binding affinity to IRAK3 (unknown origin) at 10 uM in presence of ATP relative to control.

For assay [5], the target named is Serine/threonine-protein kinase 33 (Homo sapiens) (UniProt Q9BYT3). Description: Competitive binding affinity to STK33 (unknown origin) at 10 uM in presence of ATP relative to control.
Serine/threonine-protein kinase 33 (Homo sapiens), sequence (Q9BYT3 whole entry, looked up): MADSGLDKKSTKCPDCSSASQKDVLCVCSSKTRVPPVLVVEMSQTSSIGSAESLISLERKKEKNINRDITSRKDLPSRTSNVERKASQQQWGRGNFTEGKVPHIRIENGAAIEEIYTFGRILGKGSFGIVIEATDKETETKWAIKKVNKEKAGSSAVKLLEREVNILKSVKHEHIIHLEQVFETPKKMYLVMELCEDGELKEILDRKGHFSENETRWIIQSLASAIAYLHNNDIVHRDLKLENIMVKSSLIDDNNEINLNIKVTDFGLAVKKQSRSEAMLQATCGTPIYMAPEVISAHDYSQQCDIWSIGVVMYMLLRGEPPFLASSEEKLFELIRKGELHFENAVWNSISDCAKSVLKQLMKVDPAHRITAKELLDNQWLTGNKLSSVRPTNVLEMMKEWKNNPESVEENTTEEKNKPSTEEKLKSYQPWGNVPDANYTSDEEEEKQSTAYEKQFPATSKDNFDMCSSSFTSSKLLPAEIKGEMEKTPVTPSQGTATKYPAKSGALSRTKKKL

The term inhibition denotes the drop in the measured response relative to a control, in per cent.

Molecules are shown by their SMILES.

Serine/threonine-protein kinase MARK1 (Homo sapiens), sequence (Q9P0L2 whole entry, looked up): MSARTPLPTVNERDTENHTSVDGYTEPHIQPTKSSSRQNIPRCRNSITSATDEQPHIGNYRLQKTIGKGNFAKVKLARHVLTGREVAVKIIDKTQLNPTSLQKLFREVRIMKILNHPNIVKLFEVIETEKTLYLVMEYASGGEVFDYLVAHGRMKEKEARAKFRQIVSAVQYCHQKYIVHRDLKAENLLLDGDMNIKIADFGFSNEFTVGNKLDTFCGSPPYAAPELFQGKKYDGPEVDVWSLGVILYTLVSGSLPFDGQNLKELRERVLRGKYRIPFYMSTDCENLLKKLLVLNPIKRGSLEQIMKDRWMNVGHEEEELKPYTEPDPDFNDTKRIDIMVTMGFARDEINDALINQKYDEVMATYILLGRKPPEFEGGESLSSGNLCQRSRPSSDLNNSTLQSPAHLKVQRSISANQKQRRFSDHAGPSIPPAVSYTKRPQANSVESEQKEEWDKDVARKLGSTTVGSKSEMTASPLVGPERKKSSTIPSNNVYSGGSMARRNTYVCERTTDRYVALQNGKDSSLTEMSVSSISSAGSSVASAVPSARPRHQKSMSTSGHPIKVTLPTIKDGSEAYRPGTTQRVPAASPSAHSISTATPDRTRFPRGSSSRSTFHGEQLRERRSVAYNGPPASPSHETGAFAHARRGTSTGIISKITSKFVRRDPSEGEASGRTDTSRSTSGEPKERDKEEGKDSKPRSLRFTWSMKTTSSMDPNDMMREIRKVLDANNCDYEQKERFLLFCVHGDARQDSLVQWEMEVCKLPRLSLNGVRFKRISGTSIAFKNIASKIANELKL

With `CS(=O)(=O)CCCOc1cccc2c1ccn2-c1ccnc(N[C@H]2CC[C@H](C(=O)N3CCC(O)CC3)CC2)n1`, the inhibition in assay [1] was > 85%.
Take `O[C@H]1CC[C@H](Nc2nccc(-n3ccc4ccccc43)n2)CC1`: the inhibition is < 50% in assay [2]; 97% in assay [1]; < 50% in assay [3]; 87% in assay [4]; < 50% in assay [5].
`O[C@H]1CC[C@H](Nc2nccc(-n3ncc4ccccc43)n2)CC1`: the inhibition in assay [2] is < 50%; in assay [1] it was 99%; in assay [3], < 50%; in assay [4] it was 88%; in assay [5], 78%.
Consider `O[C@H]1CC[C@H](Nc2nccc(-c3n[nH]c4ccccc34)n2)CC1`, for which the inhibition is 66% in assay [2], 81% in assay [3] and 98% in assay [5].
On to `O[C@H]1CC[C@H](Nc2nccc(-n3nnc4ccccc43)n2)CC1`, for which the inhibition in assay [2] was < 50%; in assay [1] it was 99%; in assay [3] it was < 50%; in assay [4] it was 85%; in assay [5], 75%.
